These results are taken from ChEMBL document CHEMBL1122098, “2-Amino-4,7-dimethoxyindan derivatives: synthesis and assessment of dopaminergic and cardiovascular actions” (1982).

Type in all cases: functional
For test [1], the species on record is Felis catus. Nature of the test: Tested for the inhibition of cardioaccelerator nerves in cat. The following applies: read-out: ID50 (the source's name). In a few lines:
(§1)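 Cats 2-4 kg, either sex, anesthetized with pentobarbital sodium 30 mg/kg ip, pretreated with atropine sulfate 0.2 mg/kg iv. Compounds in saline given as iv bolus via femoral catheter. Blood pressure and heart rate recorded. Right cardioaccelerator nerve stimulated at 2 Hz, 5-ms pulses, 20–25 V supramaximal; inhibition of the positive chronotropic response measured, with ED50 calculated. Haloperidol 100 µg/kg iv given beforehand for blockade.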

For test [2], the species on record is Rattus norvegicus. In words: Tested for the alteration in rat CNS transmitter synthesis by […] of Dopa from caudate nucleus. On the set-up: concentration or dose not given beside the values. In a few lines: (§2)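 Rat in vivo synthesis-index model (Carlsson): test compound 4.0 mg/kg sc given 30 min before GBL 750 mg/kg ip in distilled water; apomorphine 4.0 mg/kg sc 5 min before GBL. Five min after GBL, NSD 1015 100 mg/kg ip in saline; decapitation 30 min later. Dopa in caudate nucleus and 5-HTP in olfactory tubercle measured, expressed as percent of saline+GBL control; p < 0.05 criterion.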

A short description of test [3]: Tested for the ratio between rat rotation and the potency to apomorphine. The procedure, abridged: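 Rats with unilateral substantia nigra 6-hydroxydopamine lesions (6 µg in 3 µl). HCl salts in saline given sc, screened at 2 mg/kg; contralateral turns recorded automatically for at least 1 h as turns per hour. Dose-response curves used 4-5 animals; potency ratio to apomorphine with 95% CI calculated over 60 min after dosing.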

For test [4], the species on record is Rattus norvegicus. Nature of the test: Tested for the alteration in rat CNS transmitter synthesis by […] of 5-HTP from olfactory tubercle. Set-up: concentration or dose not given beside the values. In a few lines:
as §2

Test [5] concerns Felis catus. In words: Tested for the percent change in blood pressure after administration in cat. The procedure, abridged: as §1
The test system of test [6] is Felis catus. In words: Tested for the change in heart rate after administration in cat. The procedure, abridged:
as §1

Turning to `CN1CCc2cccc3c2[C@H]1Cc1ccc(O)c(O)c1-3` [APOMORPHINE], the ED50 in test [1] worked out at 0.103 µmol/kg. This molecule showed a Control in test [2] of 18.3%. In test [3], the Ratio is 1.
`CNC1CCc2c(OC)ccc(OC)c2C1` (configuration not stated): the Control in test [4] is listed as 33.2%; in test [2] it was 103.8%. Also, the Ratio in test [3] was determined as 3.9.
Take `COc1ccc(OC)c2c1CC(N)C2`: in test [5], the BP change was 6.3%. The HR in test [6] is recorded as 0 beats min-1. Further, the ED50 in test [1] is 1.55 µmol/kg. For the same molecule, the values for the Control in test [4] and in test [2] were 109.7% and 94%, respectively. In addition, the Ratio in test [3] was 8.7.
Turning to `CNC1Cc2c(OC)ccc(OC)c2C1`, the BP change in test [5] is on record as 28.1%. Further, the HR in test [6] is recorded as 2.5 beats min-1. Further, in test [1], the ED50 was 1.23 µmol/kg. In addition, the Control in test [4] turned out to be 94.7%; in test [2] it was 67.9%. For the same molecule, in test [3], the Ratio was 8.2.
In the case of `COc1ccc(OC)c2c1CC(N(C)C)C2`, in test [5], the BP change was found to be 51.8%. In addition, the HR in test [6] is 3.2 beats min-1. Further, the ED50 in test [1] is 1.16 µmol/kg. Moreover, in test [3], the Ratio was determined as 0.019.
Consider `COc1ccc(OC)c2c1CC(NC(C)C)C2`, for which the BP change in test [5] was found to be 3.8%. For the same molecule, in test [6], the HR was determined as 0 beats min-1. Also, in test [1], the ED50 is 1.1 µmol/kg.
For the molecule `CCCN(CCC)C1Cc2c(OC)ccc(OC)c2C1`, the BP change in test [5] is -16.6%. Moreover, the HR in test [6] is recorded as -6.4 beats min-1. The ED50 in test [1] turned out to be 0.107 µmol/kg. In addition, the Control is 51.5% in test [4] and 31.8% in test [2]. Further, in test [3], the Ratio was determined as 0.13.
Take `CCCNC1Cc2c(OC)ccc(OC)c2C1`: the BP change in test [5] stood at 0.7%. Also, the HR in test [6] is recorded as -3.2 beats min-1. In addition, the ED50 in test [1] came to 1.1 µmol/kg. The Control in test [4] is on record as 104.7%; in test [2] it was 79.1%. In addition, the Ratio in test [3] is 7.4.
